Test results from ChEMBL document CHEMBL3259728, “Design, synthesis and biological evaluation of some novel substituted quinazolines as antitumor agents” (2014).

Assays:
Assay type in all cases: functional
[1] = system: MDA-MB-468; assay: Growth inhibition of human MDA-MB-468 cells assessed as cell growth at 10 uM after 48 hrs by SRB assay; conditions: MDA-MB-468, 48 h, read-out: GI
How it was run: (§1)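 NCI-60 primary one-dose screen run at the US NCI, with human tumour lines from nine cancer types. Compound added once at 10^-5 M, followed by 48 h incubation. End point was sulforhodamine B protein staining read spectrophotometrically. Result given as percent growth of treated cells against untreated controls, reported as % growth inhibition.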

[2] = system: T47D; assay: Growth inhibition of human T47D cells at 10 uM after 48 hrs by SRB assay; conditions: read-out: GI; how it was run: as §1
[3] = Growth inhibition of human BT549 cells at 10 uM after 48 hrs by SRB assay; conditions: BT-549, 48 h, read-out: GI
How it was run: (§2)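 NCI primary one-dose screen. A single concentration of 10^-5 M was added to the cell culture, followed by 48 h incubation and an SRB protein-dye endpoint read spectrophotometrically. Results are growth percentage relative to untreated control cells, reported as % growth inhibition.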

[4] = system: MCF7; assay: Growth inhibition of human MCF7 cells at 10 uM after 48 hrs by SRB assay; conditions: MCF7, 48 h, read-out: GI; how it was run: as §1
[5] = system: DU-145; assay: Growth inhibition of human DU145 cells at 10 uM after 48 hrs by SRB assay; conditions: DU-145, 48 h, read-out: GI; how it was run: as §1
[6] = system: PC-3; assay: Growth inhibition of human PC3 cells at 10 uM after 48 hrs by SRB assay; conditions: PC-3, 48 h, read-out: GI; how it was run: as §1
[7] = system: TK-10; assay: Growth inhibition of human TK10 cells at 10 uM after 48 hrs by SRB assay; conditions: TK-10, 48 h, read-out: GI; how it was run: as §1
[8] = system: SN12C; assay: Growth inhibition of human SN12C cells at 10 uM after 48 hrs by SRB assay; conditions: read-out: GI; how it was run: as §1
[9] = Growth inhibition of human RXF393 cells at 10 uM after 48 hrs by SRB assay; conditions: RXF 393, 48 h, read-out: GI; how it was run: as §1
[10] = system: ACHN; assay: Growth inhibition of human ACHN cells at 10 uM after 48 hrs by SRB assay; conditions: read-out: GI; how it was run: as §2
[11] = system: A498; assay: Growth inhibition of human A498 cells at 10 uM after 48 hrs by SRB assay; conditions: A498, 48 h, read-out: GI; how it was run: as §2
[12] = system: 786-0; assay: Growth inhibition of human 786-0 cells at 10 uM after 48 hrs by SRB assay; conditions: 786-0, 48 h, read-out: GI; how it was run: as §2
[13] = system: SK-OV-3; assay: Growth inhibition of human SKOV3 cells at 10 uM after 48 hrs by SRB assay; conditions: SK-OV-3, 48 h, read-out: GI; how it was run: as §1
[14] = Growth inhibition of human NCI-ADR-RES cells at 10 uM after 48 hrs by SRB assay; conditions: read-out: GI; how it was run: as §1
[15] = Growth inhibition of human OVCAR5 cells at 10 uM after 48 hrs by SRB assay; conditions: OVCAR-5, 48 h, read-out: GI; how it was run: as §1
[16] = Growth inhibition of human OVCAR3 cells at 10 uM after 48 hrs by SRB assay; conditions: OVCAR-3, 48 h, read-out: GI; how it was run: as §1
[17] = Growth inhibition of human UACC62 cells at 10 uM after 48 hrs by SRB assay; conditions: UACC-62, 48 h, read-out: GI; how it was run: as §1
[18] = Growth inhibition of human UACC257 cells at 10 uM after 48 hrs by SRB assay; conditions: UACC-257, 48 h, read-out: GI; how it was run: as §1
[19] = system: SK-MEL-2; assay: Growth inhibition of human SK-MEL-2 cells at 10 uM after 48 hrs by SRB assay; conditions: SK-MEL-2, 48 h, read-out: GI; how it was run: as §1
[20] = system: MDA-MB-435; assay: Growth inhibition of human MDA-MB-435 cells at 10 uM after 48 hrs by SRB assay; conditions: MDA-MB-435, 48 h, read-out: GI; how it was run: as §1
[21] = system: M14; assay: Growth inhibition of human M14 cells at 10 uM after 48 hrs by SRB assay; conditions: M14, 48 h, read-out: GI; how it was run: as §1
[22] = system: Malme-3M; assay: Growth inhibition of human MALME-3M cells at 10 uM after 48 hrs by SRB assay; conditions: read-out: GI; how it was run: as §1
[23] = system: U-251; assay: Growth inhibition of human U251 cells at 10 uM after 48 hrs by SRB assay; conditions: U-251, 48 h, read-out: GI; how it was run: as §1
[24] = system: SNB-19; assay: Growth inhibition of human SNB19 cells at 10 uM after 48 hrs by SRB assay; conditions: SNB-19, 48 h, read-out: GI; how it was run: as §1
[25] = Growth inhibition of human SF539 cells at 10 uM after 48 hrs by SRB assay; conditions: SF-539, 48 h, read-out: GI; how it was run: as §1
[26] = system: SF-268; assay: Growth inhibition of human SF268 cells at 10 uM after 48 hrs by SRB assay; conditions: SF-268, 48 h, read-out: GI; how it was run: as §1
[27] = system: SW-620; assay: Growth inhibition of human SW620 cells at 10 uM after 48 hrs by SRB assay; conditions: SW-620, 48 h, read-out: GI; how it was run: as §1
[28] = system: KM12; assay: Growth inhibition of human KM12 cells at 10 uM after 48 hrs by SRB assay; conditions: KM12, 48 h, read-out: GI; how it was run: as §1
[29] = system: HT-29; assay: Growth inhibition of human HT-29 cells at 10 uM after 48 hrs by SRB assay; conditions: HT-29, 48 h, read-out: GI; how it was run: as §1
[30] = Growth inhibition of human HCT15 cells at 10 uM after 48 hrs by SRB assay; conditions: HCT-15, 48 h, read-out: GI; how it was run: as §1
[31] = system: HCT-116; assay: Growth inhibition of human HCT116 cells at 10 uM after 48 hrs by SRB assay; conditions: HCT-116, 48 h, read-out: GI; how it was run: as §1
[32] = system: NCI-H522; assay: Growth inhibition of human NCI-H522 cells at 10 uM after 48 hrs by SRB assay; conditions: NCI-H522, 48 h, read-out: GI; how it was run: as §1
[33] = system: NCI-H322M; assay: Growth inhibition of human NCI-H322M cells at 10 uM after 48 hrs by SRB assay; conditions: read-out: GI; how it was run: as §1
[34] = system: NCI-H23; assay: Growth inhibition of human NCI-H23 cells at 10 uM after 48 hrs by SRB assay; conditions: NCI-H23, 48 h, read-out: GI; how it was run: as §1
[35] = system: A549; assay: Growth inhibition of human A549 cells at 10 uM after 48 hrs by SRB assay; conditions: A549, 48 h, read-out: GI; how it was run: as §2
[36] = system: SR; assay: Growth inhibition of human SR cells at 10 uM after 48 hrs by SRB assay; conditions: read-out: GI; how it was run: as §1
[37] = system: RPMI-8226; assay: Growth inhibition of human RPMI8226 cells at 10 uM after 48 hrs by SRB assay; conditions: RPMI-8226, 48 h, read-out: GI; how it was run: as §1
[38] = system: K562; assay: Growth inhibition of human K562 cells at 10 uM after 48 hrs by SRB assay; conditions: K562, 48 h, read-out: GI; how it was run: as §1
[39] = system: SK-MEL-28; assay: Growth inhibition of human SK-MEL-28 cells at 10 uM after 48 hrs by SRB assay; conditions: SK-MEL-28, 48 h, read-out: GI; how it was run: as §1

## Cc1ccc(-c2nc3ccc(Cl)cc3c3nnc(S)n23)cc1
[1]
  inhibition of growth at 10 µM: < 10%
[2]
  inhibition of growth at 10 µM: < 10%
[3]
  inhibition of growth at 10 µM: < 10%
[4]
  inhibition of growth at 10 µM: < 10%
[5]
  inhibition of growth at 10 µM: < 10%
[6]
  inhibition of growth at 10 µM: < 10%
[7]
  inhibition of growth at 10 µM: 19%
[8]
  inhibition of growth at 10 µM: < 10%
[9]
  inhibition of growth at 10 µM: < 10%
[10]
  inhibition of growth at 10 µM: < 10%
[11]
  inhibition of growth at 10 µM: 19%
[12]
  inhibition of growth at 10 µM: < 10%
[13]
  inhibition of growth at 10 µM: < 10%
[14]
  inhibition of growth at 10 µM: < 10%
[15]
  inhibition of growth at 10 µM: < 10%
[16]
  inhibition of growth at 10 µM: < 10%
[17]
  inhibition of growth at 10 µM: < 10%
[18]
  inhibition of growth at 10 µM: 33%
[19]
  inhibition of growth at 10 µM: < 10%
[20]
  inhibition of growth at 10 µM: < 10%
[21]
  inhibition of growth at 10 µM: < 10%
[22]
  inhibition of growth at 10 µM: < 10%
[23]
  inhibition of growth at 10 µM: < 10%
[24]
  inhibition of growth at 10 µM: < 10%
[25]
  inhibition of growth at 10 µM: < 10%
[26]
  inhibition of growth at 10 µM: < 10%
[27]
  inhibition of growth at 10 µM: < 10%
[28]
  inhibition of growth at 10 µM: 11%
[29]
  inhibition of growth at 10 µM: < 10%
[30]
  inhibition of growth at 10 µM: < 10%
[31]
  inhibition of growth at 10 µM: < 10%
[32]
  inhibition of growth at 10 µM: < 10%
[33]
  inhibition of growth at 10 µM: < 10%
[34]
  inhibition of growth at 10 µM: < 10%
[35]
  inhibition of growth at 10 µM: 11%
[36]
  inhibition of growth at 10 µM: < 10%
[37]
  inhibition of growth at 10 µM: < 10%
[38]
  inhibition of growth at 10 µM: 11%
[39]
  inhibition of growth at 10 µM: < 10%
